According to paper PMC7594318 (ACS Omega, 2020):
Where two headings read alike, the source gives them in different places.

Experiments:
Assay type in all cases: cell-based
[1] = system: human normal lung fibroblast MRC-5 cells; test: WST-8 cytotoxicity assay, normal MRC-5 cells; details: read-out: IC50 (μM) MRC-5
Outline: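 Normal lung fibroblast MRC-5 cells in α-MEM without ribonucleosides/deoxyribonucleosides + 10% FBS. Seeded at 2000 cells/well, preincubated 24 h, then treated with various concentrations for 72 h (DMSO 0.1–0.2% v/v). WST-8 (CCK-8) reagent 2 h at 37 °C, A450. Growth is the ratio of sample to control absorbance. IC50 is the mean ± SD of triplicates. SN-38 positive control.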

[2] = system: human lung adenocarcinoma A549 cells; test: WST-8 cytotoxicity assay, A549 cells; details: for IC50: read-out: IC50 (μM) A549; for SI (selectivity index): IC50 against normal MRC-5 cells divided by IC50 against A549 cells
Outline: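 Human lung adenocarcinoma A549 cells, kept in DMEM + 10% FBS at 37 °C, 5% CO2, seeded at 2000 cells/well, preincubated 24 h, then exposed to various concentrations for 72 h (DMSO 0.1–0.2% v/v). WST-8 (CCK-8) reagent 2 h at 37 °C, A450. Growth is sample/control absorbance. IC50 is mean ± SD of triplicates. SN-38 positive control. SI = MRC-5 IC50 / A549 IC50.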

[3] = system: human promyelocytic leukemia HL-60 cells; test: WST-8 cytotoxicity assay, HL-60 cells; details: read-out: IC50 (μM) HL-60
Outline: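 HL-60 promyelocytic leukemia cells, grown in RPMI 1640 + 10% FBS at 37 °C, 5% CO2, plated at 5000 cells/well with various concentrations for 72 h (DMSO 0.1–0.2% v/v). CCK-8 (WST-8) reagent added for 2 h at 37 °C, absorbance read at 450 nm. Growth is taken as the sample/control absorbance ratio. IC50 is the mean ± SD of triplicate experiments. SN-38 positive control.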

[4] = Table 3, WST-8, 72 h, mean ± SD of triplicate experiments
[5] = Table 4, WST-8, 72 h, mean ± SD of triplicate experiments

| SMILES | IC50 [1, 4] [µM] | IC50 [1, 5] [µM] | IC50 [2, 4] [µM] | IC50 [2, 5] [µM] | IC50 [3, 4] [µM] | IC50 [3, 5] [µM] | IC50 ([1]; Homo sapiens, MRC5, 72 h) [µM] | IC50 ([2]; Homo sapiens, A549, 72 h) [µM] | SI (selectivity index) ([2]; Table 3) | IC50 ([3]; Homo sapiens, HL-60, 72 h) [µM] | SI (selectivity index) ([2]; Table 4) |
| --- | --- | --- | --- | --- | --- | --- | --- | --- | --- | --- | --- |
| CCc1c2c(nc3ccc(O)cc13)-c1cc3c(c(=O)n1C2)COC(=O)[C@]3(O)CC [SN-38, reference compound] | < 0.1 | 0.092 ± 0.001 | 0.038 ± 0.003 | 0.052 ± 0.003 | < 0.05 | 0.056 ± 0.002 |  |  |  |  |  |
| Cn1c2ccc(Br)c(=O)c-2nc2ccccc21 [1b, 2-Bromo-5-methylphenazin-1(5H)-one] |  |  |  |  |  |  | 3.36 ± 0.204 | 2.59 ± 0.056 | 1.30 | 3.07 ± 0.08 |  |
| CC(C)=CCn1c2ccc(Cl)c(=O)c-2nc2ccccc21 [3c, 2-Chloro-5-(3-methylbut-2-en-1-yl)phenazin-1(5H)-one] |  |  |  |  |  |  | 0.66 ± 0.041 | 0.66 ± 0.016 |  | 2.2 ± 0.07 | 1.00 |
| Cn1c2cccc(=O)c-2nc2ccccc21 [1a, pyocyanin] |  |  |  |  |  |  | 21.8 ± 2.55 | 5.52 ± 0.28 | 3.95 | 5.82 ± 0.133 |  |
